ChEMBL document CHEMBL1140729, “Synthesis and evaluation of 2'-hydroxyethyl trans-apovincaminate derivatives as antioxidant and cognitive enhancer agents” (J Med Chem, 2008)
The source made the active and inactive calls. The calls are words filed in the database; no cut-off is given here.

Columns and labels:
Rattus norvegicus [1] = assay: Protective effect against diazepam-induced learning-deficit in Wistar rat at 5 mg/kg, po by water labyrinth test; format: functional
How it was run: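 Male Wistar rats, 200–220 g, 10 per group. Diazepam 5 mg/kg i.p. in 5% Tween 80, given 30 min before the first swim. Compound given orally at 5 mg/kg 1 h before the first daily trial. Four-day water-labyrinth task with three choice points in water at 24 °C: one pretraining day, then three trials per day. Directional turning errors counted, 12 if the platform was not found in 5 min. Percent restoration calculated; ANOVA with Duncan test.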

Rattus norvegicus [2] = organism: Rattus norvegicus; assay: Inhibition of […] lipid peroxidation in rat brain microsome; format: functional
How it was run: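 Rat brain microsomes (78000 g pellet) in KCl at 0.2 mg protein per ml. Medium: 50 mM Tris-HCl pH 6.8, 0.2 mM FeCl3, 1 mM KH2PO4, 0.5 mM ADP, preincubated 20 min at 37 °C ± compound. LPO started with 0.4 mM NADPH, run 20 min, stopped with TCA/HCl. TBA boiled 10 min, OD read at 535 nm. IC50 obtained by sigmoid fit of 7–9 concentrations, triplicates.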

Mus musculus [3] = assay: Inhibition of diazepam-induced amnesia in NMRI mouse at 10 mg/kg, po by one-trial passive avoidance test; format: functional
How it was run: (§1)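 Male NMRI mice, 25–28 g, 10 per group. Anterograde amnesia induced by diazepam 3 mg/kg i.p. 30 min before the acquisition trial. Test compound given orally (0.1 or 10 mg/kg) 1 h before acquisition. Readout is latency to enter the dark chamber. Percent restoration P% = (T_treated+DIA − T_placebo+DIA)/(T_placebo − T_placebo+DIA) × 100.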

Mus musculus [4] = assay: Inhibition of diazepam-induced amnesia in NMRI mouse at 0.1 mg/kg, po by one-trial passive avoidance test; format: functional; how it was run: as §1
Brain = assay: Inhibition of Fe2+-induced lipid peroxidation in rat brain homogenate; format: functional, tissue-based
How it was run: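 Whole rat brain homogenized in 9 vol ice-cold Krebs-Ringer/15 mM HEPES pH 7.4 with glucose, used fresh at 10 mg protein/ml. Preincubated with compound 20 min at 37 °C. LPO started with ferrous ammonium sulfate (200 µM Fe²⁺), run 20 min, stopped with TCA/HCl. TBA added to supernatant, boiled 20 min, OD read at 535 nm. IC50 obtained by sigmoid fit of 6–9 concentrations, triplicates.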

Mus musculus [5] = assay: Effect on memory improvement in NMRI mouse at 10 mg/kg by passive avoidance test; format: functional, organism-based; parameters: dose 10 mg/kg; how it was run: as §1

Row | SMILES | Activity (Rattus norvegicus [1]) [%] | IC50 (Rattus norvegicus [2]) [µM] | inhibition in vivo at 10 mg/kg (Mus musculus [3]) [%] | inhibition in vivo at 0.1 mg/kg (Mus musculus [4]) [%] | IC50 (Brain) [µM] | Activity (Mus musculus [5])
1 | CC[C@@]12C=C(C(=O)OCCO)n3c4c(c5ccccc53)CCN(CCC1)[C@H]42 | 80.3 | > 30 | – | – | – | –
2 | CCC(=O)OCCOC(=O)C1=C[C@@]2(CC)CCCN3CCc4c(n1c1ccccc41)[C@@H]32 | – | 4.4 | 24 | 64 | 15.8 | –
3 | Cc1cc(C(C)(C)C)c(O)c(C(C)(C)C)c1 [BUTYLATED HYDROXYTOLUENE] | – | 3.2 | – | – | 6.2 | –
4 | COC1=C(OC)C(=O)C(CCCCCCCCCCO)=C(C)C1=O [IDEBENONE] | – | 1.3 | – | – | 31.5 | –
5 | CCOC(=O)C1=C[C@@]2(CC)CCCN3CCc4c(n1c1ccccc41)[C@@H]32 | – | 3 | – | – | 13.4 | –
6 | CC[C@]12C=C(C(=O)O)n3c4c(c5ccccc53)CCN(CCC1)[C@H]42 | – | > 300 | – | – | 258 | –
7 | Cc1c(C)c2c(c(C)c1O)CCC(C)(CCCC(C)CCCC(C)CCCC(C)C)O2 (racemic) [alpha-TOCHOPHEROL] | – | 273 | – | – | 35.7 | –
8 | CC[C@]12C=C(C(=O)OCCOC(C)=O)n3c4c(c5ccccc53)CCN(CCC1)[C@H]42 | – | 3.8 | 44 | 72 | 15.2 | Active
9 | CC[C@@]12C=C(C(=O)OCCO)n3c4c(c5ccccc53)CCN(CCC1)[C@@H]42 | 81.1 | 7 | 65 | 74 | 13.7 | Active
10 | CC[C@]12C=C(C(=O)OCCOC(=O)c3ccc(Cl)cc3)n3c4c(c5ccccc53)CCN(CCC1)[C@H]42 | – | 2.7 | – | – | 15.7 | –
11 | CCOC(=O)C1=C[C@]2(CC)CCCN3CCc4c(n1c1ccccc41)[C@H]32 | – | 3.5 | – | – | 14.4 | –
12 | CCOC(=O)C1=C[C@]2(CC)CCCN3CCc4c(n1c1ccccc41)[C@@H]32 [VINPOCETINE] | 56.6 | 137 | 100 | 0 | 209 | –
13 | CCC(=O)OCCOC(=O)C1=C[C@]2(CC)CCCN3CCc4c(n1c1ccccc41)[C@H]32 | – | 5 | 4 | 16 | 21 | –
14 | CC[C@@]12C=C(C(=O)OCCOC(=O)c3ccccc3)n3c4c(c5ccccc53)CCN(CCC1)[C@@H]42 | – | 3.8 | 0 | 0 | 18.2 | –
15 | CC[C@]12C=C(C(=O)OCCOC(=O)c3ccccc3)n3c4c(c5ccccc53)CCN(CCC1)[C@H]42 | – | 3.4 | 16 | 23 | 14.8 | –
16 | O=c1c(O)c(-c2ccc(O)c(O)c2)oc2cc(O)cc(O)c12 [QUERCETIN] | – | 8.5 | – | – | 10.7 | –
17 | CC[C@@]12C=C(C(=O)OCCOC(=O)c3ccc(Cl)cc3)n3c4c(c5ccccc53)CCN(CCC1)[C@@H]42 | – | 2.7 | 15 | 3 | 14.6 | –
18 | CC[C@@]12C=C(C(=O)O)n3c4c(c5ccccc53)CCN(CCC1)[C@H]42 | 66.7 | – | – | – | – | –
19 | CC[C@]12C=C(C(=O)OCCO)n3c4c(c5ccccc53)CCN(CCC1)[C@H]42 | – | 9.1 | 56 | 50 | 13.6 | Active
20 | CC[C@@]12C=C(C(=O)OCCOC(C)=O)n3c4c(c5ccccc53)CCN(CCC1)[C@@H]42 | – | 3.6 | 100 | 79 | 9.8 | Active
21 | CC[C@@]12C=C(C(=O)[O-])n3c4c(c5ccccc53)CCN(CCC1)[C@@H]42.[Na+] | 71.3 | > 300 | – | – | 238 | –
